Assay results as given in ChEMBL document CHEMBL3739413, “Discovery of substituted-2,4-dimethyl-(naphthalene-4-carbonyl)amino-benzoic acid as potent and selective EP4 antagonists” (Bioorg Med Chem Lett, 2016).
In brackets after ≈: the same amount, converted by molar mass. Values belong to the compound of their own block, whether it stands above or below them.

How the values were obtained:
[1] = biological target: T1, Prostaglandin E2 receptor EP4 subtype (Homo sapiens, UniProt P35408); experiment: Antagonist activity at human EP4 receptor
T1 sequence (P35408 whole entry): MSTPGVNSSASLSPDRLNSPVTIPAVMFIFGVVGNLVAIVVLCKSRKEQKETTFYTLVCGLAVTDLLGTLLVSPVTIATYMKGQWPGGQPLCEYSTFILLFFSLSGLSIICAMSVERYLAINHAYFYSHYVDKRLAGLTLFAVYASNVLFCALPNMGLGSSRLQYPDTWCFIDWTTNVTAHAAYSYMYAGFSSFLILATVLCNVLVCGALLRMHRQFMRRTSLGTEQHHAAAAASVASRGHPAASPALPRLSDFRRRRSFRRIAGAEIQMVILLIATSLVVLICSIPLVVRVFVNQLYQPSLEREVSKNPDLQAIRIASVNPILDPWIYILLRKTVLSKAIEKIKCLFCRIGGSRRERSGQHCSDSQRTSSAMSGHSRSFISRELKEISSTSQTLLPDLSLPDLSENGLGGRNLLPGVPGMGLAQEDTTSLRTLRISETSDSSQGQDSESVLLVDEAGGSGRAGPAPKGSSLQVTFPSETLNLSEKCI

[2] = biological target: T1, Prostaglandin E2 receptor EP4 subtype; experiment: Antagonist activity at EP4 receptor in human whole blood assessed as reversal of inhibition of PGE2 mediated LPS-induced TNF alpha production pretreated for 30 mins using 3,3',5,5' tetramethylbiphenyl-4,4'-diamine substrate measured after 20 to 24 hrs by immunoassay; assay type: tissue-based
Outline: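 Pooled heparinized blood from volunteer donors (no NSAIDs or celecoxib for 48 h, no glucocorticoids for 2 weeks). Compounds added in triplicate as 7-point curves from DMSO stocks at 100× final, preincubated 30 min at 37 °C under 5% CO2. Stimulated with LPS ± PGE2 (final 10 nM), incubated 20–24 h, plasma TNFα read by ELISA at A450–A650. IC50 from sigmoidal fit, reported as geometric mean ± SD.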

[3] = biological target: T1, Prostaglandin E2 receptor EP4 subtype; experiment: Antagonist activity at human EP4 receptor in HEK293 cells assessed as inhibition of PGE2-induced cAMP accumulation; assay type: functional, cell-based
Outline: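 HEK293 cells; functional readout was inhibition of PGE2-induced cAMP accumulation. IC50 reported ± SEM, with number of experiments.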

[4] = biological target: T1, Prostaglandin E2 receptor EP4 subtype; experiment: Potency index, ratio of IC50 for CJ-023423 to IC50 for test compound against EP4 receptor in human whole blood; assay type: tissue-based
[5] = Oral bioavailability in rat at 5 mg/kg; assay type: ADME, organism-based; details: in vivo
[6] = biological target: T2, Prostaglandin E2 receptor EP3 subtype (Homo sapiens, UniProt P43115); experiment: Antagonist activity at human EP3 receptor
T2 sequence (P43115 whole entry): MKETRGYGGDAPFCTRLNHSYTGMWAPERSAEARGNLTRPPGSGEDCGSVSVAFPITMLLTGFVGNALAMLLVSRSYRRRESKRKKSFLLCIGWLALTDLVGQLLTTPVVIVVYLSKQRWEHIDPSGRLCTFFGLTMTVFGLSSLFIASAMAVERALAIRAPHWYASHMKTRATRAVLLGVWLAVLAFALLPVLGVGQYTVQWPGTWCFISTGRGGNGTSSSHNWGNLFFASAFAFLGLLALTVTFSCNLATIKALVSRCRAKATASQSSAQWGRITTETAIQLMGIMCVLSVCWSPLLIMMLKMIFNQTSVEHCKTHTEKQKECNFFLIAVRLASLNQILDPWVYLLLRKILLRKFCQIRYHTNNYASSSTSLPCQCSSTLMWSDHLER

[7] = biological target: Prostaglandin E2 receptor EP2 subtype (Homo sapiens, UniProt P43116); experiment: Antagonist activity at human EP2 receptor
Sequence of Prostaglandin E2 receptor EP2 subtype (P43116 whole entry): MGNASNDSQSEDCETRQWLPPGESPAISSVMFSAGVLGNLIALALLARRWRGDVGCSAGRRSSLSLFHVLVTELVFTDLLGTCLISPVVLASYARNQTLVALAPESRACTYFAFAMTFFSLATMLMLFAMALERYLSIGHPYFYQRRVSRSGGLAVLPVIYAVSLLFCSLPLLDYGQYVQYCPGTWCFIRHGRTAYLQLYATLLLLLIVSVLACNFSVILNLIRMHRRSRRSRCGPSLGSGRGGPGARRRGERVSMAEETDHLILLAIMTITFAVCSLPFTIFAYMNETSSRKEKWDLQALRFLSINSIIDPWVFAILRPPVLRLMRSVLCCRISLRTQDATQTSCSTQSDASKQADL

Cytochrome P450 2C8 = biological target: T3, Cytochrome P450 2C8 (Homo sapiens, UniProt P10632); experiment: Inhibition of CYP2C8 (unknown origin); assay type: ADME
T3 sequence (P10632 whole entry): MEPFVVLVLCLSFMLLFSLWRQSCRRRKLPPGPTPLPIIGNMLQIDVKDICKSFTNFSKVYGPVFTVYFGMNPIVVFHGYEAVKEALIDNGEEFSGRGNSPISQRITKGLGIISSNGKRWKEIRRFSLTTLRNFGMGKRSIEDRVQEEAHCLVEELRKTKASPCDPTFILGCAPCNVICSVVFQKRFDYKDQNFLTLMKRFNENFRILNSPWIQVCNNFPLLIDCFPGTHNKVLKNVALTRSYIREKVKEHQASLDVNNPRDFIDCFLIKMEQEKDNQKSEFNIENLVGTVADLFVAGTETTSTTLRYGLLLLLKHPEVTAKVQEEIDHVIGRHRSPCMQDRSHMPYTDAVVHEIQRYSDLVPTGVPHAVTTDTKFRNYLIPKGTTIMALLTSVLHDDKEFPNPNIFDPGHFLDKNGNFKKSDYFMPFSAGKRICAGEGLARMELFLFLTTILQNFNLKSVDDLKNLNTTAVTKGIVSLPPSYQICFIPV

[8] = Drug metabolism in rat hepatic microsomes incubated for 30 mins in presence of NADPH; assay type: ADME, Microsome; details: liver microsomes, read-out: Drug metabolism
Outline: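 Compound incubated 30 min with rat liver microsomes and NADPH; percent metabolized reported.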

[9] = Ratio of Cmax in rat to IC50 for EP4 in human whole blood
Cytochrome P450 1A2 = biological target: T4, Cytochrome P450 1A2 (Homo sapiens, UniProt P05177); experiment: Inhibition of CYP1A2 (unknown origin); assay type: ADME
T4 sequence (P05177 whole entry): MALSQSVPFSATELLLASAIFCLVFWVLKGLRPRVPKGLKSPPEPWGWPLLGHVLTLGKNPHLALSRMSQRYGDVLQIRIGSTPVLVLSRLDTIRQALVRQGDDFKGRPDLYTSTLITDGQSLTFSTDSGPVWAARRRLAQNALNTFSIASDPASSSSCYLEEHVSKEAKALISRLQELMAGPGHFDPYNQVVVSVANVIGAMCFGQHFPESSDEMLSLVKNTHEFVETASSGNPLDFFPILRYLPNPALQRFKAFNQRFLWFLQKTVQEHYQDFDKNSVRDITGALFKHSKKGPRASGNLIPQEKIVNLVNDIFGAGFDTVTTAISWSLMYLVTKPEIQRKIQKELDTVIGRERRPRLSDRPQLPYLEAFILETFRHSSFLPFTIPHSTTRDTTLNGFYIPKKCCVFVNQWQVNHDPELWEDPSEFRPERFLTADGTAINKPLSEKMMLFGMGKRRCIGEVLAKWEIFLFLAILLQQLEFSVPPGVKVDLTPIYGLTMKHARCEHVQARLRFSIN

[10] = Tmax in rat at 5 mg/kg, po; assay type: ADME, organism-based; details: in vivo
Cytochrome P450 2C9 = Cytochrome P450 2C9 (Homo sapiens, UniProt P11712); experiment: Inhibition of CYP2C9 (unknown origin); assay type: ADME
Sequence of Cytochrome P450 2C9 (P11712 whole entry): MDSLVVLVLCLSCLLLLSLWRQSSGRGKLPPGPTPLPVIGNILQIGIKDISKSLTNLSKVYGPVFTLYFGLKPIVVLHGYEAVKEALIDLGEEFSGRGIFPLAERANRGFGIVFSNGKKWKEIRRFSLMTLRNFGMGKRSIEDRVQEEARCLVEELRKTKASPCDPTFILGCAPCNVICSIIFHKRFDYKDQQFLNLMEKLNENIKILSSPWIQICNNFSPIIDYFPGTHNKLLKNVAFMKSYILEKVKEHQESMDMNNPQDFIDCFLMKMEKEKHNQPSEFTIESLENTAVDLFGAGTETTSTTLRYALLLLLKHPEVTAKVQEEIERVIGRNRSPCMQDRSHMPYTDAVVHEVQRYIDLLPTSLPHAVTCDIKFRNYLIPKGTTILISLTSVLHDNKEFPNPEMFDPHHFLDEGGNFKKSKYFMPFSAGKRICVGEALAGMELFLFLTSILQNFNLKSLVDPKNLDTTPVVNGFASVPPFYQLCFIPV

Cytochrome P450 2C19 = Cytochrome P450 2C19 (Homo sapiens, UniProt P33261); experiment: Inhibition of CYP2C19 (unknown origin); assay type: ADME
Sequence of Cytochrome P450 2C19 (P33261 whole entry): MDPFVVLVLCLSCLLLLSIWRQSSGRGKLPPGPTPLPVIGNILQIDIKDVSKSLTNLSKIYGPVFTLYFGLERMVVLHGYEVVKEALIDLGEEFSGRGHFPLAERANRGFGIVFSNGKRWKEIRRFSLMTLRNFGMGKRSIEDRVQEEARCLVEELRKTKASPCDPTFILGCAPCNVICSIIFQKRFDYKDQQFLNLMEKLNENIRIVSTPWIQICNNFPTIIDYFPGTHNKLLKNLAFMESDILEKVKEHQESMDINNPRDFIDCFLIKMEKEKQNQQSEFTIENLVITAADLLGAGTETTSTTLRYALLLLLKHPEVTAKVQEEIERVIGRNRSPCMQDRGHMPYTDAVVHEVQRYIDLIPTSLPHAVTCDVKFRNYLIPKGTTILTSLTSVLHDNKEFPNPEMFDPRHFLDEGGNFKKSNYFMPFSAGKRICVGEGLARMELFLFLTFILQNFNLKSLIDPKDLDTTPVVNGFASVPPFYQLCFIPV

[11] = Clearance in rat at 1 mg/kg, iv; assay type: ADME, organism-based; details: in vivo
Outline: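 Rat dosed intravenously at 1 mg/kg.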

Cytochrome P450 3A4 = Cytochrome P450 3A4 (Homo sapiens, UniProt P08684); experiment: Inhibition of CYP3A4 (unknown origin); assay type: ADME
Sequence of Cytochrome P450 3A4 (P08684 whole entry): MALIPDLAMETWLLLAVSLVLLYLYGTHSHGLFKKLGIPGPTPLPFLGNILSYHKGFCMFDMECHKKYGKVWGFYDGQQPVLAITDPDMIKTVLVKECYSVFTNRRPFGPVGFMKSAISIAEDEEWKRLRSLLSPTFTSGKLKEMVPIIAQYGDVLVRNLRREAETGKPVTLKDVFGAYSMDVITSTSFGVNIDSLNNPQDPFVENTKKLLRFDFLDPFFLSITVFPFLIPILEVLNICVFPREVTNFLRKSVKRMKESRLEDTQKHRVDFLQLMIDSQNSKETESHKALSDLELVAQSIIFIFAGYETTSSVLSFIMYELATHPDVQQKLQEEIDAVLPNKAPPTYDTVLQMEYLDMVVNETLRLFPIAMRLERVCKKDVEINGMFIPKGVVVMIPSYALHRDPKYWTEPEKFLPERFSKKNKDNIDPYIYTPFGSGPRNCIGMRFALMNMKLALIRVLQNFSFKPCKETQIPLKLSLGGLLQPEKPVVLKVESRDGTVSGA

Cytochrome P450 2B6 = biological target: T5, Cytochrome P450 2B6 (Homo sapiens, UniProt P20813); experiment: Inhibition of CYP2B6 (unknown origin); assay type: ADME
T5 sequence (P20813 whole entry): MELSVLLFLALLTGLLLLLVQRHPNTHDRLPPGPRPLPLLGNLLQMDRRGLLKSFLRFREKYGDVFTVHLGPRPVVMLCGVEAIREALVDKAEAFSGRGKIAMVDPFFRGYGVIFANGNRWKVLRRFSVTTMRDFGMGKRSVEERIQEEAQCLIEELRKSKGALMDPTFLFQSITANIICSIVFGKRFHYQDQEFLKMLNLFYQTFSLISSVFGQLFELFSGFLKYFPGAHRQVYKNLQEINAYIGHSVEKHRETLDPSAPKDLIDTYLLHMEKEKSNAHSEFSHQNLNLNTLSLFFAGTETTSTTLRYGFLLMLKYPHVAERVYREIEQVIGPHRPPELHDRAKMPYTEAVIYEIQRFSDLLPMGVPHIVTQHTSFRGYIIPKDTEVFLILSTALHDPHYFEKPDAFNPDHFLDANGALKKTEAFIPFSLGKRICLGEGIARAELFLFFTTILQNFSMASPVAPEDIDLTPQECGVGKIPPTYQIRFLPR

[12] = Cmax in rat at 5 mg/kg, po; assay type: ADME, organism-based; set-up: dose 5 mg/kg, route oral; details: in vivo
Cytochrome P450 2D6 = Cytochrome P450 2D6 (Homo sapiens, UniProt P10635); experiment: Inhibition of CYP2D6 (unknown origin); assay type: ADME
Sequence of Cytochrome P450 2D6 (P10635 whole entry): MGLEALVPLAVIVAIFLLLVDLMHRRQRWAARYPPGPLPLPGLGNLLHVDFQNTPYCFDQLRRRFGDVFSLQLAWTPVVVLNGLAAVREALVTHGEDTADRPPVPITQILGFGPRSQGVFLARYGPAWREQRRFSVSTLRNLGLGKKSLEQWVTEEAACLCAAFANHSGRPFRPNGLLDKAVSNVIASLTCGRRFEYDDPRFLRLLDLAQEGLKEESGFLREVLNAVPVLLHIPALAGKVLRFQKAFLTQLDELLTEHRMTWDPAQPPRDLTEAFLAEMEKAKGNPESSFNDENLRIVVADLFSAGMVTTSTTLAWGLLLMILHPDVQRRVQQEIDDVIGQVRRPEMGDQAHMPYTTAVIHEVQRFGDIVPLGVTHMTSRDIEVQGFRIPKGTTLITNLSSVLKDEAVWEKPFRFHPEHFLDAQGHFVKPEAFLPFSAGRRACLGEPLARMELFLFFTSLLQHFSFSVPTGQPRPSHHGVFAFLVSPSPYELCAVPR

[13] = biological target: T6, Prostaglandin E2 receptor EP1 subtype (Homo sapiens, UniProt P34995); experiment: Antagonist activity at human EP1 receptor
T6 sequence (P34995 whole entry): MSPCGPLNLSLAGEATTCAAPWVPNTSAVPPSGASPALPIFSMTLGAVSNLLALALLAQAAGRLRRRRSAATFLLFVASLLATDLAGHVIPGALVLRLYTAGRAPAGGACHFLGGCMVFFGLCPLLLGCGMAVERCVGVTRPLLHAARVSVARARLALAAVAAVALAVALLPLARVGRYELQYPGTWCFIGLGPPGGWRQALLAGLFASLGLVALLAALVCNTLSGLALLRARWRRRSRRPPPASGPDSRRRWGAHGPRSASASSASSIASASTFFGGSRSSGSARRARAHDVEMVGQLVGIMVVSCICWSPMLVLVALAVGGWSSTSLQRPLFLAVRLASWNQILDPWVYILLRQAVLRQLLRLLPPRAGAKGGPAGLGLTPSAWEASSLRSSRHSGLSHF

[14] = Drug metabolism in human hepatic microsomes; assay type: ADME, Microsome; details: liver microsomes, read-out: Drug metabolism
[15] = Drug metabolism in rat hepatic microsomes; assay type: ADME, Microsome; details: liver microsomes, read-out: Drug metabolism
[16] = Aqueous solubility of the compound at pH 6; assay type: physicochemical; details: aqueous medium

SMILES: Cc1cccc(C)c1NC(=O)c1cc(-c2ccc(C(=O)O)cc2)nc2ccccc12
- Ki [1]: > 19200 nM
- IC50 [2]: > 30000 nM
- IC50 [3]: > 25000 nM

SMILES: Cc1ccc(C(=O)O)c(C)c1NC(=O)c1cc(-c2cccc(CO)c2)nc2ccccc12
- Ki [1]: 17 nM
- IC50 [2]: 312 nM
- IC50 [3]: 5.2 nM
- Ratio IC50 [4]: > 5

SMILES: Cc1cc(C(=O)O)cc(C)c1NC(=O)c1cc(-c2ccccc2)cc2ccccc12
- Ki [1]: 8.04 nM
- IC50 [2]: 623 nM
- IC50 [3]: 3.48 nM

SMILES: Cc1ccc(C(=O)O)c(C)c1NC(=O)c1cc(-c2cccc(Cl)c2)cc2ccccc12
- bioavailability [5]: 100%
- Ki [1]: 3.49 nM
- IC50 [6]: > 25000 nM
- Ki [6]: > 17500 nM
- IC50 [7]: 3700 nM
- Ki [7]: 2800 nM
- IC50 (Cytochrome P450 2C8): > 10000 nM
- metabolised at 0.5 h [8]: 7%
- Ratio [9]: 104
- IC50 (Cytochrome P450 1A2): > 10000 nM
- Tmax [10]: 60 min
- IC50 (Cytochrome P450 2C9): > 10000 nM
- IC50 (Cytochrome P450 2C19): > 10000 nM
- clearance [11]: 1.9 mL/min/kg
- IC50 [2]: 243 nM
- IC50 [3]: 3.62 nM
- IC50 (Cytochrome P450 3A4): > 10000 nM
- IC50 (Cytochrome P450 2B6): > 10000 nM
- Cmax [12]: 10900 ng/mL
- IC50 (Cytochrome P450 2D6): > 10000 nM
- IC50 [13]: > 25000 nM
- Ki [13]: > 19500 nM

SMILES: Cc1ccc(C(=O)O)c(C)c1NC(=O)c1cc(-c2ccccc2)cc2ccccc12
- Ki [1]: 6.72 nM
- IC50 [2]: 577 nM
- IC50 [3]: 5.65 nM

SMILES: CCc1nc2c(C)nc(C)cc2n1-c1ccc(CCNC(=O)NS(=O)(=O)c2ccc(C)cc2)cc1 [GRAPIPRANT]
- metabolised [14]: 2%
- metabolised [15]: 5%
- solubility [16]: 977 µg/mL (≈ 1990 µM)
- IC50 [2]: 1520 nM

SMILES: Cc1cc(C(=O)O)cc(C)c1NC(=O)c1cc(-c2cccc(CO)c2)nc2ccccc12
- bioavailability [5]: 3%
- Ki [1]: 52.3 nM
- metabolised at 0.5 h [8]: < 1%
- Ratio [9]: 0.2
- Tmax [10]: 15 min
- clearance [11]: 59.6 mL/min/kg
- IC50 [2]: 501 nM
- IC50 [3]: 3.08 nM
- Cmax [12]: 42.3 ng/mL

Continued, in another order:

- metabolised [14]: 71%
- Ki [1]: 512 nM
- metabolised [15]: 64%
- solubility [16]: < 1 µg/mL
- IC50 [2]: > 30000 nM
- IC50 [3]: 128 nM
SMILES: Cc1cccc(C)c1NC(=O)c1cc(-c2ccccc2)nc2ccccc12

- bioavailability [5]: 6%
- Ki [1]: 1.98 nM
- metabolised at 0.5 h [8]: < 1%
- Tmax [10]: 15 min
- clearance [11]: 23.8 mL/min/kg
- IC50 [2]: 6.2 nM
- IC50 [3]: 2.42 nM
- Ratio IC50 [4]: > 250
- Cmax [12]: 85.7 ng/mL
SMILES: Cc1ccc(C(=O)O)c(C)c1NC(=O)c1cc(-c2cccc(CO)c2)cc2ccccc12
- Ratio [9]: 33

- Ki [1]: 39.2 nM
- IC50 [2]: 1980 nM
- IC50 [3]: 11.2 nM
SMILES: Cc1cc(C(=O)O)cc(C)c1NC(=O)c1cc(-c2ccccc2)nc2ccccc12

- Ki [1]: 3.54 nM
- IC50 [2]: 136 nM
- IC50 [3]: 1.11 nM
SMILES: Cc1cc(C(=O)O)cc(C)c1NC(=O)c1cc(-c2cccc(CO)c2)cc2ccccc12
